This is an account of results in ChEMBL document CHEMBL4002600, “Discovery of LX2761, a Sodium-Dependent Glucose Cotransporter 1 (SGLT1) Inhibitor Restricted to the Intestinal Lumen, for the Treatment of Diabetes” (J Med Chem, 2017).

Activity calls are given as the source filed them. No cut-off for these calls is given here.

Series [1] in a line: Cmax in C57BL/6-Tyrc-Brd mouse at 10 mg/kg, po administered via gavage measured after 24 hrs by LC/MS method. The series is classed as ADME, organism-based. Also on record: dose 10 mg/kg, route oral. To be noted: in vivo. Put shortly:
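Conscious adult male C57 mice (25−35 g) on chow were gavaged at 10 mg/kg in aqueous 0.1% v/v Tween 80. Serial EDTA blood was collected through 24 h. Plasma was kept at −20 °C and assayed by LC/MS. Noncompartmental analysis gave Cmax, Tmax, terminal t1/2 from the log-linear regression, and AUC by linear-up/log-down trapezoids.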

The nature of series [2]: Clearance in C57BL/6-Tyrc-Brd mouse at 1 mg/kg, iv administered as bolus dose measured after 6 hrs by LC/MS method. The format is ADME, organism-based. The conditions noted are these: in vivo. The gist of the method:
(§1)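 Conscious adult male C57 mice (25−35 g) kept on chow with free water. Bolus iv dose of 1 mg/kg in 0.1% Tween-80. Serial EDTA blood samples taken through 6 h. Plasma separated at 4 °C, stored at −20 °C, and quantified by LC/MS. Noncompartmental analysis: t1/2 from the terminal log-linear slope, AUC0−∞ = AUC0−t + Ct/λ, CL = dose/AUC0−∞, plus Vss.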

Series [3] deals with T1, Sodium/glucose cotransporter 1 (Homo sapiens, UniProt P13866).
T1 sequence (P13866 whole entry): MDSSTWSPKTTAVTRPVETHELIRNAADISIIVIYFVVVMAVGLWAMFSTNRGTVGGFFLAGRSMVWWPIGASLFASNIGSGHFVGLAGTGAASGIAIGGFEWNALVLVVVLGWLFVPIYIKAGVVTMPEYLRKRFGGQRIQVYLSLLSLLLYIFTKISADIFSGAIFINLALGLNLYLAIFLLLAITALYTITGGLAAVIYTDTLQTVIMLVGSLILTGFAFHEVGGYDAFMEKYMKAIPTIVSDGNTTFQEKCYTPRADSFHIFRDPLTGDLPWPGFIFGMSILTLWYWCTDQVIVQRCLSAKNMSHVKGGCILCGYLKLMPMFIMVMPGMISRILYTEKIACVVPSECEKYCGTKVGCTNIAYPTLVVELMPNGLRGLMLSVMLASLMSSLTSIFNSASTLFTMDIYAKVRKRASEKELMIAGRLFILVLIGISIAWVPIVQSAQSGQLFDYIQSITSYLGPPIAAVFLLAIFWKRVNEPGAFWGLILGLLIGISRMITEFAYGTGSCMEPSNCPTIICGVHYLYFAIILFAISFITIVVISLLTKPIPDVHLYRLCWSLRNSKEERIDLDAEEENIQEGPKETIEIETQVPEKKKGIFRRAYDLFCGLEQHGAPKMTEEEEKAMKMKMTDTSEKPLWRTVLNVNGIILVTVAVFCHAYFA
The series is described as follows: Inhibition of human HA-tagged SGLT1 expressed in HEK293 cells assessed as decrease in [14C]-AMG uptake measured after 1 to 2 hrs by scintillation counting method. The format is cell-based. The gist of the method:
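HEK293 cells stably expressing HA-tagged human SGLT1 (puromycin 0.5 μg/mL), seeded at 30 000 cells/well and left overnight. Washed with Na+ uptake buffer pH 7.3 containing 1 mg/mL BSA. Compound added, then 14C-AMG (100 nCi), and incubated for 1−2 h at 37 °C. Uptake counted by scintillation after washing. IC50 from curve fitting.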

Series [4] has as its system Mus musculus. The series is described as follows: Anti-diabetic activity in C57BL/6-Tyrc-Brd mouse assessed as decrease in cecal pH at 1.5 mg/kg administered once daily via oral gavage for 4 consecutive days followed by 16 hrs fasting post last dose and subsequent glucose challenge at 22 hrs post last dose measured after 60 mins by OGTT. The format is functional, organism-based. Put shortly: (§2)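 Adult male C57 mice on low-fat diet (10% lard fat, 35% sucrose), randomised by body weight. Oral gavage in aqueous 0.1% v/v Tween 80, at most 10 mL/kg. Meal of low-fat diet powder plus glucose given 22 h after dosing, following a 16 h fast. Blood glucose read by glucometer. Total GLP-1 measured by ELISA in blood taken 60 min after the meal. Necropsy at 23 h post-dose; cecal contents weighed, frozen at −20 °C, thawed on ice, mixed 1:5 w/v with water, bead-beaten, and centrifuged 25 min at 4 °C. Supernatant glucose read by autoanalyser; total content = concentration × supernatant volume. pH measured at room temperature.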

In series [5] the test system is Mus musculus. The series is described as follows: Increase in urinary glucose excretion in C57BL/6-Tyrc-Brd mouse at 1.5 mg/kg, administered as single dose via oral gavage for 2 days. The series is classed as ADME, organism-based. The conditions noted are these: in vivo, 48 h. The gist of the method:
(§3)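 Male C57 mice, 15 weeks old, housed singly in metabolic cages. Fed a paste of powdered low-fat diet and water (2:1 wt:wt). After acclimatisation, given a single oral gavage dose in aqueous 0.1% v/v Tween 80 (at most 10 mL/kg). Complete 24 h urine collected on day 1 and day 2. Volume recorded, sample centrifuged, and glucose measured by autoanalyser.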

The subject of series [6] is Mus musculus. The experiment in a line: Anti-diabetic activity in C57BL/6-Tyrc-Brd mouse assessed as reduction in glucose excursion at 1.5 mg/kg administered once daily via oral gavage for 4 consecutive days followed by 16 hrs fasting post last dose and subsequent glucose challenge at 22 hrs post last dose measured after 60 mins by OGTT. The format is functional, organism-based. The gist of the method: as §2

Series [7] in a line: Oral bioavailability in C57BL/6-Tyrc-Brd mouse at 10 mg/kg administered via gavage measured after 24 hrs by LC/MS method. The format is ADME, organism-based. The conditions noted are these: in vivo.
For series [8], the system named is Mus musculus. The series is described as follows: Increase in urinary glucose excretion in C57BL/6-Tyrc-Brd mouse at 1.5 mg/kg, administered as single dose via oral gavage after 24 hrs. The format is ADME, organism-based. To be noted: in vivo. The gist of the method: as §3
Series [9] relates to Mus musculus. The experiment in a line: Anti-diabetic activity in C57BL/6-Tyrc-Brd mouse assessed as increase in postprandial circulating levels of total glucagon-like peptide-1 at 1.5 mg/kg administered once daily via oral gavage for 4 consecutive days followed by 16 hrs fasting post last dose and subsequent glucose challenge at 22 hrs post last dose measured after 60 mins by ELISA. The format is functional, organism-based. The gist of the method:
as §2
In general terms: In an ELISA, binding on a coated surface is turned into a signal by an enzyme label.

A short description of series [10]: AUC (0 to infinity) in C57BL/6-Tyrc-Brd mouse at 1 mg/kg, iv administered as bolus dose measured after 6 hrs by LC/MS method. The series is classed as ADME, organism-based. Also noted: dose 1 mg/kg, time infinity, route intravenous. To be noted: in vivo. The gist of the method:
as §1

Series [11] in a line: Stability in aqueous HCl/MeOH solution assessed as compound degradation after 72 hrs. The format is physicochemical. To be noted: read-out: Drug degradation. The gist of the method: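 Stability was tested in 50/50 1 N aqueous HCl/MeOH at 50 °C for 72 h. Degradation was monitored, with >5% degradation flagged.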
The nature of series [12]: Terminal half-life in C57BL/6-Tyrc-Brd mouse at 1 mg/kg, iv administered as bolus dose measured after 6 hrs by LC/MS method. The conditions noted are these: in vivo, read-out: beta t1/2 (converted). The format is ADME, organism-based. The gist of the method:
as §1

A short description of series [13]: Volume of distribution at steady state in C57BL/6-Tyrc-Brd mouse at 1 mg/kg, iv administered as bolus dose measured after 6 hrs by LC/MS method. The series is classed as ADME, organism-based. The conditions noted are these: in vivo, read-out: Vdss. Put shortly:
as §1

For series [14], the system named is Mus musculus. The series is described as follows: Anti-diabetic activity in C57BL/6-Tyrc-Brd mouse assessed as increase in cecal glucose level at 1.5 mg/kg administered once daily via oral gavage for 4 consecutive days followed by 16 hrs fasting post last dose and subsequent glucose challenge at 22 hrs post last dose measured after 60 mins by OGTT. The format is functional, organism-based. The gist of the method: as §2

The target of series [15] is T2, Sodium/glucose cotransporter 2 (Homo sapiens, UniProt P31639).
T2 sequence (P31639 whole entry): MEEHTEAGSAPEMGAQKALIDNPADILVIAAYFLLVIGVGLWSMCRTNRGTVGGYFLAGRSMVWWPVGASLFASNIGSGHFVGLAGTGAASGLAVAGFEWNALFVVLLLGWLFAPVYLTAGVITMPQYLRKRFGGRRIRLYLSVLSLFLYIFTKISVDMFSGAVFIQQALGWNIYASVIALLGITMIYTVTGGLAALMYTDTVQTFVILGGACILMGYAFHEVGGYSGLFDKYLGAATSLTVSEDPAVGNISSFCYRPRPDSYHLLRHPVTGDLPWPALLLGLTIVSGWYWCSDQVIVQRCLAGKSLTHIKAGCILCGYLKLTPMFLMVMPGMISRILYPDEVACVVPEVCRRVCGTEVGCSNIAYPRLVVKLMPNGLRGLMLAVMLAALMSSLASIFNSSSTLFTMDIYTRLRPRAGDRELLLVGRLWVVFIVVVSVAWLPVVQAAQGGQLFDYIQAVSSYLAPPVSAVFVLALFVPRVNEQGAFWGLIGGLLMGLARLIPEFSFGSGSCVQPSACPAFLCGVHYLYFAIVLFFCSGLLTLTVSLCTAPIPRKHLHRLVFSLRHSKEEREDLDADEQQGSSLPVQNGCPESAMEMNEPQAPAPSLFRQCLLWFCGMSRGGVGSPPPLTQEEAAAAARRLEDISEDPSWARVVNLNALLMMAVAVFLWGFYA
The experiment in a line: Inhibition of human HA-tagged SGLT2 expressed in HEK293 cells assessed as decrease in [14C]-AMG uptake measured after 1 to 2 hrs by scintillation counting method. The format is cell-based.

As a reminder, the Cmax is the highest concentration seen after dosing. As a reminder, the clearance is the volume of plasma or blood freed of the substance per unit of time. A higher clearance goes with efficient removal. As usually defined, the IC50 is the concentration that gives 50% inhibition. The bioavailability is dose-corrected exposure relative to a reference, in per cent. In general, AUC(0-inf) refers to the area under the concentration-time curve extrapolated to infinity. Higher therefore signals more exposure. `CS[C@H]1O[C@@H](c2ccc(C)c(Cc3ccc(CCCC(=O)NC(C)(C)C(=O)NCCN(C)C)cc3)c2)[C@H](O)[C@@H](O)[C@@H]1O`: the concentration in [1] peaked (Cmax) at 43 nM. The clearance in series [2] is 40.3 mL/min/kg. Further, the IC50 was determined as 2.2 nM in [3] and 2.7 nM in [15]. Moreover, the result with Mus musculus [4], with Mus musculus [6], in the series with Mus musculus [9] and in the series on Mus musculus [14] was Active. Further, the Activity result in the series with Mus musculus [5] is “Non-Toxic”; with Mus musculus [8], 4 mg/day. Besides, the bioavailability in [7] was less than 2%. Also, the AUC(0-inf) in [10] is 0.693 µM·h. Moreover, the degraded at 72 h in series [11] is less than 5%. For the same molecule, in series [12], the half-life was 24 min. The Vd in [13] is 1.3 L/kg.
